# Data: ChEMBL document CHEMBL3352815, “Indolinone based LRRK2 kinase inhibitors with a key hydrogen bond” (Bioorg Med Chem Lett, 2014)
# Experiments:
# [1] = biological target: T1, Leucine-rich repeat serine/threonine-protein kinase 2 (Homo sapiens, UniProt Q5S007); assay: Inhibition of recombinant LRRK2 (unknown origin) using gamma-32P-ATP assessed as LRRKtide substrate phosphorylation level by autoradiography
# [2] = biological target: T1, Leucine-rich repeat serine/threonine-protein kinase 2; assay: Inhibition of recombinant LRRK2 (unknown origin) using gamma-32P-ATP assessed as LRRKtide substrate phosphorylation level at 1 uM by autoradiography; set-up: scale not given: the % may be the effect or the level left
# How it was run: (§1)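 In vitro LRRK2 kinase activity assay with a peptide substrate. Compound was tested at two concentrations, 10 and 1. Read-out is residual LRRK2 kinase activity, given as percent relative to control.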
# [3] = biological target: T1, Leucine-rich repeat serine/threonine-protein kinase 2; assay: Inhibition of recombinant LRRK2 (unknown origin) using gamma-32P-ATP assessed as LRRKtide substrate phosphorylation level at 10 uM by autoradiography; set-up: scale not given: the % may be the effect or the level left; how it was run: as §1
# [4] = Toxicity in zebrafish embryo assessed as lethality at 20 to 30 uM after 24 hrs; format: organism-based, Danio rerio; conditions: in vivo, read-out: Activity
# How it was run: (§2)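 Zebrafish embryos kept in E3 medium at 28 °C; compound added at 24 hpf, with 1% DMSO embryos as control. Concentrations from 1 to 100 µM. Lethality recorded over time through 120 hpf, with phenotype also compared at 96 hpf.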
# [5] = biological target: Glycogen synthase kinase-3 beta (Homo sapiens) (UniProt P49841); assay: Inhibition of human recombinant GSK3beta using CFFKNIVTPRTPPPSQGK-amide substrate after 90 mins incubation by LANCE method
# Danio rerio [6] = species: Danio rerio; assay: Toxicity in zebrafish embryo assessed as crooked tails at 5 to 10 uM after 24 hrs; format: organism-based; conditions: in vivo
# [7] = biological target: Proto-oncogene tyrosine-protein kinase Src (Homo sapiens) (UniProt P12931); assay: Inhibition of human recombinant Src kinase expressed insect cells using Ulight-Poly GAT[EAY(1:1:1)]n substrate assessed as remaining enzyme activity at 1 uM after 10 mins relative to control
# [8] = biological target: Insulin receptor (Homo sapiens) (UniProt P06213); assay: Inhibition of human recombinant InsR using Ulight-Poly GAT[EAY(1:1:1)]n substrate assessed as remaining enzyme activity at 1 uM after 10 mins relative to control
# [9] = biological target: Serine/threonine-protein kinase Chk2 (Homo sapiens) (UniProt O96017); assay: Inhibition of human recombinant CHK2 expressed insect cells using CREBtide (CKRREILSRRPSYRK) substrate assessed as remaining enzyme activity at 1 uM after 15 mins relative to control
# [10] = biological target: Tyrosine-protein kinase Lck (Homo sapiens) (UniProt P06239); assay: Inhibition of human recombinant Lck kinase expressed insect cells using Ulight-Poly GAT[EAY(1:1:1)]n substrate assessed as remaining enzyme activity at 1 uM after 30 mins relative to control
# Chain of Tyrosine-protein kinase Lck (Homo sapiens) (P06239 2-509 limits assumed): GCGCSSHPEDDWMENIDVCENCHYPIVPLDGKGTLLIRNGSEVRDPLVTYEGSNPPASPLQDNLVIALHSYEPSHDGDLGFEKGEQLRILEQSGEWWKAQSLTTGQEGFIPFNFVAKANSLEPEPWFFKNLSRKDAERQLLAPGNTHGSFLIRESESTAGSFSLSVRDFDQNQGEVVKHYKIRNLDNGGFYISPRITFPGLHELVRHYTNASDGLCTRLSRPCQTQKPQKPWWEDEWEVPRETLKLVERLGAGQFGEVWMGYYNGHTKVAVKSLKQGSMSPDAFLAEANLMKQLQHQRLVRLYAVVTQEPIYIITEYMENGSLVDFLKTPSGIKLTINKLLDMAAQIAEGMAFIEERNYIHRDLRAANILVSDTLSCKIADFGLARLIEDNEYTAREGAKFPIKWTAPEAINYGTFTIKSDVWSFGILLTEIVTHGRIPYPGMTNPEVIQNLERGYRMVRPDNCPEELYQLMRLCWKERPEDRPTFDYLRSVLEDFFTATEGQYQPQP
# [11] = biological target: Serine/threonine-protein kinase Sgk1 (Homo sapiens) (UniProt O00141); assay: Inhibition of human recombinant SGK1 using Ulight-RRRSLLE substrate assessed as remaining enzyme activity at 1 uM after 30 mins relative to control
# Chain of Serine/threonine-protein kinase Sgk1 (Homo sapiens) (O00141 whole entry): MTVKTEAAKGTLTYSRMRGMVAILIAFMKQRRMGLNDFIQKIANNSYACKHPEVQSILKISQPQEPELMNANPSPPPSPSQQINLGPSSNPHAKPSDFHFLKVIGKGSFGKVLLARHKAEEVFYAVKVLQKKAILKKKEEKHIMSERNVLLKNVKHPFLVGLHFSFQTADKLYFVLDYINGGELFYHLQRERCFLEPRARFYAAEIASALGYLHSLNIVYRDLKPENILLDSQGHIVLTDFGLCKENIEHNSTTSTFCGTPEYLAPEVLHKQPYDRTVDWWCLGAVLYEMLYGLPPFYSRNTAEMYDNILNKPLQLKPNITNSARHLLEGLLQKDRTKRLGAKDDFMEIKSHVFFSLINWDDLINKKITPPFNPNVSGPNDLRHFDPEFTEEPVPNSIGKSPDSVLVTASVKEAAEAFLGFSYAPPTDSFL
# [12] = biological target: 3-phosphoinositide-dependent protein kinase 1 (Homo sapiens) (UniProt O15530); assay: Inhibition of human recombinant PDK1 expressed insect cells using Ulight-FLGFTYVAP substrate assessed as remaining enzyme activity at 1 uM after 90 mins relative to control
# [13] = biological target: Interleukin-1 receptor-associated kinase 4 (Homo sapiens) (UniProt Q9NWZ3); assay: Inhibition of human recombinant IRAK4 expressed insect cells using Ulight-FLGFTYVAP substrate assessed as remaining enzyme activity at 1 uM after 90 mins relative to control
# [14] = biological target: RAC-alpha serine/threonine-protein kinase (Homo sapiens) (UniProt P31749); assay: Inhibition of human recombinant Akt1/PKBalpha expressed insect cells using CKRREILSRRPSYRK substrate assessed as remaining enzyme activity at 1 uM after 60 mins relative to control
# [15] = biological target: Hepatocyte growth factor receptor (Homo sapiens) (UniProt P08581); assay: Inhibition of human recombinant c-Met kinase expressed insect cells using Ulight-CAGAGAIETDKEYYTVKD substrate assessed as remaining enzyme activity at 1 uM after 60 mins relative to control
# [16] = biological target: Vascular endothelial growth factor receptor 2 (Homo sapiens) (UniProt P35968); assay: Inhibition of human recombinant KDR kinase expressed Sf9 cells using Ulight-CAGAGAIETDKEYYTVKD substrate assessed as remaining enzyme activity at 1 uM after 60 mins relative to control
# [17] = biological target: Cyclin-dependent kinase 2 (Homo sapiens) (UniProt P24941); assay: Inhibition of human recombinant CDK2 using Ulight-CFFKNIVTPRTPPPSQGK-amide substrate assessed as remaining enzyme activity at 1 uM after 30 mins relative to control
# [18] = biological target: Serine/threonine-protein kinase PLK1 (Homo sapiens) (UniProt P53350); assay: Inhibition of human recombinant PLK1 using Ulight-FLGFTYVAP substrate assessed as remaining enzyme activity at 1 uM after 60 mins relative to control
# Chain of Serine/threonine-protein kinase PLK1 (Homo sapiens) (P53350 whole entry): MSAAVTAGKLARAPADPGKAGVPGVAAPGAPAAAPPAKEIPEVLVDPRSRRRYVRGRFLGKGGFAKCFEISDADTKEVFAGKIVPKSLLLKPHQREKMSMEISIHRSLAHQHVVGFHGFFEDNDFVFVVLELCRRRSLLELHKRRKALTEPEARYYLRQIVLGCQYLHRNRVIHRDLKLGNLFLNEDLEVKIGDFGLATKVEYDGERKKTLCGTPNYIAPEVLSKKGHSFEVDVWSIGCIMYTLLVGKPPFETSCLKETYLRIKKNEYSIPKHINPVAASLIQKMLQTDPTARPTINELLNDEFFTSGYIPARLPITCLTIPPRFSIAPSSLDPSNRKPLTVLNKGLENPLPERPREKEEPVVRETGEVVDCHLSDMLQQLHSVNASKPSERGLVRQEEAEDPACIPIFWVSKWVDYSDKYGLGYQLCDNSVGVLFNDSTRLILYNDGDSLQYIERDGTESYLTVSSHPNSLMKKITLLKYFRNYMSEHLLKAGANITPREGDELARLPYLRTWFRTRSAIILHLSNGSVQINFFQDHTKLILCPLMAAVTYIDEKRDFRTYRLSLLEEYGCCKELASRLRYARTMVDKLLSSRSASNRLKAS
# [19] = biological target: Tyrosine-protein kinase ABL1 (Homo sapiens) (UniProt P00519); assay: Inhibition of human recombinant Abl kinase expressed insect cells using Ulight-TK peptide substrate assessed as remaining enzyme activity at 1 uM after 60 mins relative to control
# [20] = biological target: Rho-associated protein kinase 1 (Homo sapiens) (UniProt Q13464); assay: Inhibition of human recombinant ROCK1 using Ulight-RRRSLLE substrate assessed as remaining enzyme activity at 1 uM after 30 mins relative to control
# [21] = biological target: Serine/threonine-protein kinase Chk1 (Homo sapiens) (UniProt O14757); assay: Inhibition of human recombinant CHK1 expressed insect cells using CREBtide (CKRREILSRRPSYRK) substrate assessed as remaining enzyme activity at 1 uM after 30 mins relative to control
# Chain of Serine/threonine-protein kinase Chk1 (Homo sapiens) (O14757 whole entry): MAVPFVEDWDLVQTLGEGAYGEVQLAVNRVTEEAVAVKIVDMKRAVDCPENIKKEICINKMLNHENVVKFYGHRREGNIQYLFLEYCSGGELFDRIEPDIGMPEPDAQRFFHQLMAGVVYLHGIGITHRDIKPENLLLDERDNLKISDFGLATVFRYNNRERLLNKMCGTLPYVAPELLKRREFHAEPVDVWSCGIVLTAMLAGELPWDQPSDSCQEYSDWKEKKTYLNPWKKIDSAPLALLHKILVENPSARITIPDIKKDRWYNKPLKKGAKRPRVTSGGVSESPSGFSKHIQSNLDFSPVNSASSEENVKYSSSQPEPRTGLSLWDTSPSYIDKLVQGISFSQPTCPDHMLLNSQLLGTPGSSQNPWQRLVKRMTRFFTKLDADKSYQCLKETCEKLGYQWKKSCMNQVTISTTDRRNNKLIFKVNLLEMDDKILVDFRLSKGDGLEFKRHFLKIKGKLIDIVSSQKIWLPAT
# [22] = Toxicity in zebrafish embryo assessed as lethality at 30 uM after 120 hrs; format: organism-based, Danio rerio; conditions: in vivo, read-out: Activity; how it was run: as §2
# [23] = biological target: MAP kinase-activated protein kinase 2 (Homo sapiens) (UniProt P49137); assay: Inhibition of human recombinant MAPKAPK2 expressed Escherichia coli using CREBtide (CKRREILSRRPSYRK) substrate assessed as remaining enzyme activity at 1 uM after 15 mins relative to control
# [24] = biological target: Serine/threonine-protein kinase Nek2 (Homo sapiens) (UniProt P51955); assay: Inhibition of human recombinant NEK2 expressed insect cells using Ulight-FLGFTYVAP substrate assessed as remaining enzyme activity at 1 uM after 60 mins relative to control
# Chain of Serine/threonine-protein kinase Nek2 (Homo sapiens) (P51955 whole entry): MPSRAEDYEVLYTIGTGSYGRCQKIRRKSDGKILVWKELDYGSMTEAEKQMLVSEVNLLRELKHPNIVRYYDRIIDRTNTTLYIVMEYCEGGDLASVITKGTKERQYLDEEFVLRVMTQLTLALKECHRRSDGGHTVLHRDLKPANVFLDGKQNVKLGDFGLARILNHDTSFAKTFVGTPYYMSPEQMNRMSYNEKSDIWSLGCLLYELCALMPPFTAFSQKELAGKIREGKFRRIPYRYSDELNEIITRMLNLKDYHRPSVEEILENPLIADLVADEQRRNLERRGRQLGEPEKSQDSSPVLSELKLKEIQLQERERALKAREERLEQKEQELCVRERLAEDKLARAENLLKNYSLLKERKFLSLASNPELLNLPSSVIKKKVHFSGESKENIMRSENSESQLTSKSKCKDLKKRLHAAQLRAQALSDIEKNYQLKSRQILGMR
# Danio rerio [25] = species: Danio rerio; assay: Toxicity in zebrafish embryo at below 10 uM after 24 hrs; format: organism-based; conditions: in vivo
# How it was run: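 Zebrafish embryos collected and kept in E3 medium at 28 °C. Compound added at 24 hpf, and phenotypes (growth, tail morphology) were compared at 96 hpf against control embryos in 1% DMSO. Lethality was followed over time up to 120 hpf across a concentration series.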
# [26] = biological target: Cyclin-dependent kinase 1/cyclin B1 (Homo sapiens) (UniProt P06493+P14635); assay: Inhibition of human recombinant CDC2/CDK1 (cycB) expressed insect cells using Ulight-CFFKNIVTPRTPPPSQGK-amide substrate assessed as remaining enzyme activity at 1 uM after 15 mins relative to control
# [27] = biological target: Ephrin type-A receptor 3 (Homo sapiens) (UniProt P29320); assay: Inhibition of human recombinant EphA3 kinase using Ulight-TK peptide substrate assessed as remaining enzyme activity at 1 uM after 60 mins relative to control
# [28] = biological target: Serine/threonine-protein kinase 26 (Homo sapiens) (UniProt Q9P289); assay: Inhibition of human recombinant MST4 kinase using Ulight TM- PKC substrate assessed as remaining enzyme activity at 1 uM after 30 mins relative to control
# [29] = biological target: MAP kinase-interacting serine/threonine-protein kinase 2 (Homo sapiens) (UniProt Q9HBH9); assay: Inhibition of human recombinant MNK2 expressed Sf21 cells using CREBtide (CKRREILSRRPSYRK) substrate assessed as remaining enzyme activity at 1 uM after 90 mins relative to control
# [30] = biological target: Serine/threonine-protein kinase TAO2 (Homo sapiens) (UniProt Q9UL54); assay: Inhibition of human recombinant TAOK2 (TAO1) using Ulight-FLGFTYVAP substrate assessed as remaining enzyme activity at 1 uM after 60 mins relative to control
# [31] = biological target: High affinity nerve growth factor receptor (Homo sapiens) (UniProt P04629); assay: Inhibition of human recombinant TRKA expressed insect cells using Ulight-Poly GAT[EAY(1:1:1)]n substrate assessed as remaining enzyme activity at 1 uM after 10 mins relative to control
# T1 sequence (Q5S007 whole entry): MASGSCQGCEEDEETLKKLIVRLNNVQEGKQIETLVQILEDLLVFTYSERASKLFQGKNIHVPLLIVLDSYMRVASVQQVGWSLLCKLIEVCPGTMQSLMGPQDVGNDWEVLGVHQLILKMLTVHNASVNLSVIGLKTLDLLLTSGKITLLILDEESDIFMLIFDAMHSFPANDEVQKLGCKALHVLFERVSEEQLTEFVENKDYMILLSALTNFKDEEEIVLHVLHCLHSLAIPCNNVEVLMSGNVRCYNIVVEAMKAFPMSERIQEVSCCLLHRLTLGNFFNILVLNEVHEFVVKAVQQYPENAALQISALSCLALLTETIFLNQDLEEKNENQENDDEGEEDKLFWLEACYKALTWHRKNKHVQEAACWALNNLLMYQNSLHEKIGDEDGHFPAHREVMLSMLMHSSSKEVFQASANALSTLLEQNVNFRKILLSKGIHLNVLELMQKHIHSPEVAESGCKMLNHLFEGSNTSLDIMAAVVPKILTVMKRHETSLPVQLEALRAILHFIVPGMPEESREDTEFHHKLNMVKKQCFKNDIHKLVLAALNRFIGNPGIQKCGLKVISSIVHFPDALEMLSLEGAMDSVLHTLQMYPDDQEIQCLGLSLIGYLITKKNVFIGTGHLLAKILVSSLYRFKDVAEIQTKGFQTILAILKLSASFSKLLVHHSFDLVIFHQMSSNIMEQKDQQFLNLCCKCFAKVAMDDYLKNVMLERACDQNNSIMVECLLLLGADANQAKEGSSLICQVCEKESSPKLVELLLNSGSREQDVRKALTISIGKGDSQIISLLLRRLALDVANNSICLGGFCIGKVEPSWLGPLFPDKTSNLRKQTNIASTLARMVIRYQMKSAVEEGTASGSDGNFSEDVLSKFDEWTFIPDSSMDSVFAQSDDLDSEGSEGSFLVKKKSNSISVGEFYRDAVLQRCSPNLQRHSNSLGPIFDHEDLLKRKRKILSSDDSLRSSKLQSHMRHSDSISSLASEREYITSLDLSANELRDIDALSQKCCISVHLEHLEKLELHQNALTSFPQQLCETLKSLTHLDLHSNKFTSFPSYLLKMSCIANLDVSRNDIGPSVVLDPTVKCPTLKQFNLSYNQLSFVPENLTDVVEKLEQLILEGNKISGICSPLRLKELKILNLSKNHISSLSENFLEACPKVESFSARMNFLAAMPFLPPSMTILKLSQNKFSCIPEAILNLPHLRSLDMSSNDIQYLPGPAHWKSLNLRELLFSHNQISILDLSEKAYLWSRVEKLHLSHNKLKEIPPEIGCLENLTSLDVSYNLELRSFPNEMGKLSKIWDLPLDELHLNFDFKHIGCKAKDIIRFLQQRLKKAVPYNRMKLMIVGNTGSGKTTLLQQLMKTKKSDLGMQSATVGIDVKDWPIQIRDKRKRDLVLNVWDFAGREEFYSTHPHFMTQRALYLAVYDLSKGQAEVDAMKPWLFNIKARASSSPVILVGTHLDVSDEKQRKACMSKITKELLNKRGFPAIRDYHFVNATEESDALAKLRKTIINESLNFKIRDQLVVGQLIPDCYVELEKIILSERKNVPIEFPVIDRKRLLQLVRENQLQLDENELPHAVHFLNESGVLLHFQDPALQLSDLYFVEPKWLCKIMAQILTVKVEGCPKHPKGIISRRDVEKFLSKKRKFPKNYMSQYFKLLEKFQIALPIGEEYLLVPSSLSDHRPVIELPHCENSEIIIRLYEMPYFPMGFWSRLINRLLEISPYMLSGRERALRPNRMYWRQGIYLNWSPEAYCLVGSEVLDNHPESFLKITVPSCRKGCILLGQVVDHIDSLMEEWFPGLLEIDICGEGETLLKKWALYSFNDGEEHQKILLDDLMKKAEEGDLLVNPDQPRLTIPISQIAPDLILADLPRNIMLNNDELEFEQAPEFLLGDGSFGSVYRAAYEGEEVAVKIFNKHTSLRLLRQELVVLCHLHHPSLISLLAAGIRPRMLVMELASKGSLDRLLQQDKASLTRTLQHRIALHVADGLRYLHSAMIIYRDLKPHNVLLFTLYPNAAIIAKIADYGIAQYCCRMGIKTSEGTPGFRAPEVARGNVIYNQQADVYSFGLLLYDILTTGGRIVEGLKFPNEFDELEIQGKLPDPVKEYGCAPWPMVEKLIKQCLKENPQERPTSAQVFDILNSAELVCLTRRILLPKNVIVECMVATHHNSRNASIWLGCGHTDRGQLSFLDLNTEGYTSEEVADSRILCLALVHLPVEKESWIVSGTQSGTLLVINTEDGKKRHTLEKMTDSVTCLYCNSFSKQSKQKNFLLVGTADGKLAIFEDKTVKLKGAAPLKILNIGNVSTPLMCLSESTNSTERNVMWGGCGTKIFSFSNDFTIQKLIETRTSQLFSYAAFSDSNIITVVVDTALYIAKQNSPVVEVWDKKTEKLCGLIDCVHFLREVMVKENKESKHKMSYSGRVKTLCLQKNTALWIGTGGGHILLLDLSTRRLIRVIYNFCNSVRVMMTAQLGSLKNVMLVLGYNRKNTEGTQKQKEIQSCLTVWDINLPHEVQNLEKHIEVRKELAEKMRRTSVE
smiles,measurement,setting,value
O=C1Nc2ccc(Cl)cc2/C1=C\c1ccc(O)cc1,IC50,[1],12000 nM
same,Activity,[2],12%
same,Activity,[3],8%
COc1cc(/C=C2/C(=O)Nc3ccc(Cl)cc32)ccc1N1CCOCC1,Activity,[2],22%
same,Activity,[3],33%
COc1cc(/C=C2/C(=O)Nc3ccc(Cl)cc32)ccc1OCCN(C)C,Activity,[2],26%
same,Activity,[3],24%
COc1cc(OCCN(C)C)ccc1/C=C1/C(=O)Nc2ccc(Cl)cc21,Activity,[2],62%
same,Activity,[3],29%
COc1cc(C(=O)N2CCC(N3CCN(C)CC3)CC2)ccc1Nc1ncc2c(n1)N(C)c1ccccc1C(=O)N2C,Activity,[2],13%
same,Activity,[3],5%
CN(C)CCOc1ccc(/C=C2/C(=O)Nc3ccc(Cl)cc32)cc1,IC50,[1],466 nM
same,Activity,[2],22%
same,Activity,[3],3%
COc1ccc2c(c1)/C(=C\c1cc(Br)c(O)c(Br)c1)C(=O)N2,IC50,[1],31 nM
COc1cc(/C=C2/C(=O)Nc3ccc(Cl)cc32)ccc1OCCN1CCOCC1,IC50,[1],163 nM
same,Activity,[2],8%
same,Activity,[3],9%
O=C1Nc2ccc(Cl)cc2/C1=C\c1ccc(O)c(Br)c1,"mortality at 24 h, up to 30 µM",[4],> 80%
same,inhibition,[5],19%
same,Activity,Danio rerio [6],Toxic
O=C1Nc2ccc(Cl)cc2/C1=C\c1ccccc1,IC50,[1],10000 nM
same,Activity,[2],27%
same,Activity,[3],16%
COc1c(C)cc(/C=C2/C(=O)Nc3ccc(Cl)cc32)cc1C,IC50,[1],1500 nM
O=C1Nc2ccc(Cl)cc2/C1=C\c1ccc(OCCN2CCOCC2)cc1,IC50,[1],205 nM
same,Activity,[2],37%
same,Activity,[3],15%
O=C1Nc2ccc(Cl)cc2/C1=C/c1cc(Br)c(O)c(Br)c1,Activity,[7],101%
same,Activity,[8],104%
same,Activity,[9],87%
same,Activity,[10],102%
same,Activity,[11],100%
same,Activity,[12],83%
same,Activity,[13],90%
same,Activity,[14],87%
same,Activity,[15],69%
same,Activity,[16],97%
same,Activity,[17],95%
same,Activity,[18],80%
same,Activity,[19],77%
same,Activity,[20],92%
same,Activity,[21],81%
same,"mortality at 120 h, 30 µM",[22],40%
same,Activity,[23],83%
same,Activity,[24],99%
same,Activity,Danio rerio [25],Non-toxic
same,Activity,[26],90%
same,Activity,[27],101%
same,Activity,[28],103%
same,Activity,[29],89%
same,Activity,[30],85%
same,Activity,[31],91%
CN[C@@H]1C[C@H]2O[C@@](C)([C@@H]1OC)n1c3ccccc3c3c4c(c5c6ccccc6n2c5c31)C(=O)NC4,Activity,[2],5%
same,Activity,[3],2%
